Source: PubChem
GAA850 FXN act – frataxin GAA850 promoter activation; HEK293 lucGAA850 FXN promoter luciferase reporter, 24 h; percent of 10 µM SAHA response; activation, % at 6 µM; actives 0.56% (n = 360,000);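 active = activation above the average of all compounds screened plus 3 SD, cutoff fixed separately per campaign, cut at about 7.5% in these data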
HTR2A ag – agonists of mouse serotonin 5-HT2A receptor (HTR2A) | P35363 | CHO-K1 mHTR2A beta-arrestin complementation, luminescence; percent of 30 µM serotonin response | activation, % at 7.6 µM | actives 0.66% (n = 360,000) | AID 624169;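 active = activation above a run cutoff, the mean activation of all tested compounds plus 3 SD, cut at about 14% in these data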
Target sequence (P35363 whole entry, looked up): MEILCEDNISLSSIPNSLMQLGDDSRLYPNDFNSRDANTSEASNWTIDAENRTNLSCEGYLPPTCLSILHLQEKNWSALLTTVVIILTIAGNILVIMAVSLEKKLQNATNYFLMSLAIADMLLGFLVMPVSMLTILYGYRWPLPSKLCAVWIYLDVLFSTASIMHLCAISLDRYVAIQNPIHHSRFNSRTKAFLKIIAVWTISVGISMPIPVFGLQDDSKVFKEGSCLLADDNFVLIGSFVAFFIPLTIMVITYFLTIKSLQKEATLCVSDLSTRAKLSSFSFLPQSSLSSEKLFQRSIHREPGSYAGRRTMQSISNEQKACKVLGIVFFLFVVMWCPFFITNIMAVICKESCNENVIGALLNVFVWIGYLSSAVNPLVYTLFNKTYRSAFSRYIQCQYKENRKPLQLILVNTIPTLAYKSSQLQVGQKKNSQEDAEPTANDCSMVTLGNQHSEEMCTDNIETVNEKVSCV
MC4R antag cAMP – blocks human MC4R cAMP signaling. actives 0.48% (n = 360,000). inhibition, % at 6.5 µM. P32245. MC4R-expressing cells, MTII-stimulated cAMP, LANCE TR-FRET. AID 540295;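 active = inhibition above its plate's cutoff, the mean of tested wells on that plate plus 3 SD, cut at about 29% in these data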
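System – human MC4R-expressing U2OS cells · Also added – Melanotan II · Dosing – one concentration, 6.5 µM nominal · Timing – 30-min compound, 1-h challenge, 1-h detection, room temperature · Measured by – Eu-cAMP/anti-cAMP TR-FRET, emission 671 nm · Replicates – singlicate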
MC4R ag barr – activates human MC4R beta-arrestin recruitment; P32245; U2OS MC4R beta-arrestin complementation, luminescence; percent of melanotan II response, DMSO zero; activation, % at 8.9 µM; actives 0.98% (n = 360,000); AID 540308;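 active = activation above a per-plate cutoff, the mean activation of sample wells on that plate plus 3 SD, cut at about 8% in these data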
AHR activator – activates the human aryl hydrocarbon receptor | P35869 | AID 2796 | activation, % at 5 µM | AHR-responsive luciferase reporter cells, luminescence | actives 2.5% (n = 320,000); in the data active = activation above about 47%
A number is an active result; . = inactive; / = not tested or not shown. Only some compounds are listed: those with a hit (about 4.7% of all), similar ones and a draw of the others.

SMILES	GAA850 FXN act	HTR2A ag	MC4R antag cAMP	MC4R ag barr	AHR activator
COc1ccccc1CCn1cnc2c3cc(C)ccc3n(C)c2c1=O	.	.	.	.	68
Cc1ccc(C(C)(C)C)c(OCCCn2ccnc2)c1	.	.	.	.	48
CCCCN(C(=O)NC(=O)Nc1nc2ccc(OC)cc2s1)S(C)(=O)=O	9.5	.	.	.	.
COc1ccccc1C(=O)NC(=S)Nc1ccc(N2CCCC2)cc1	.	.	.	.	85.3
COc1ccccc1/C=N\Nc1ccccc1[N+](=O)[O-]	.	.	.	.	79
CCOC(=O)c1ccc(N2C(=O)CC(N3CCCC(C)C3)C2=O)cc1 (centres undefined)	.	.	29	.	.
Cc1cccc(N=C2NC(=O)/C(=C/c3cccnc3)S2)c1C	.	.	.	.	47
CCCC(=O)Nc1cc(C)c2c(=O)oc3ccccc3c2n1	.	.	.	.	52.6
CCN(CC)c1ccc(/C=N/NC(=O)CNC(=O)c2ccccn2)cc1	.	.	.	.	60
COc1ccc(CCN2C(=O)c3cccc4cccc(c34)C2=O)cc1OC	.	.	.	.	70
O=C(Nc1ccc(F)cc1F)c1c(C(F)(F)F)ccnc1Oc1ccccc1	.	.	.	.	.
C=CCn1c(SCC(=O)NCCc2ccccc2)nc2c([nH]c3ccccc32)c1=O	.	.	.	.	60
O=C(OC1CC2CC1[C@H]1CCCCN1C2=O)N1CCN(S(=O)(=O)c2ccccc2)CC1 (some centres undefined)	/	.	/	/	/
COc1cccc(-c2sc3ccc(OC)cc3c2-c2ccc(OCCN(C)C)cc2)c1	.	.	.	10	.
O=C(Nc1nc(-c2ccccc2)ns1)c1cccs1	.	.	.	.	106
O=C1NC[C@@H](CCCCN2CCN(CCC3CCCCC3)C(=O)C2=O)N(CCC2CCCCC2)C1=O	/	.	/	/	/
O=C(CNc1cccc2ccccc12)N/N=C/c1ccc([N+](=O)[O-])o1	.	.	.	.	65
COC(=O)c1sc2ncccc2c1OCc1c(Cl)cccc1Cl	.	.	.	20	.
O=[N+]([O-])c1cnc(Sc2ccncn2)s1	.	.	35.3	.	.
Fc1ccc(-n2nnc(-c3ccnc4ccccc34)n2)cc1	.	.	.	.	54
COc1ccc(OC)c2c1C(=O)c1ccccc1C2=O	/	/	/	/	.
CCCc1cc(-c2nc(-c3ccc(Br)cc3)cs2)ccn1	.	.	.	.	47
O=c1/c(=C/c2ccc(O)c([N+](=O)[O-])c2)sc2nc3ccccc3n12	.	.	.	.	/
COc1ccc(-c2noc(CNC(=O)c3ccc4c(c3)OCO4)n2)cc1	.	.	.	.	.
Cc1cc2n(n1)SC(Nc1cccc3ccccc13)N2 (centres undefined)	.	.	.	.	53
SMILES	GAA850 FXN act	HTR2A ag	MC4R antag cAMP	MC4R ag barr	AHR activator
c1ccc(-n2cnc3cc(NCc4cccs4)ccc32)cc1	.	.	.	.	.
COc1cc(C(=O)Oc2ccccc2/C=N/NC(=O)c2ccc(Cl)cc2Cl)cc(OC)c1OC	.	.	.	.	59.4
CCC(=O)c1ccc(OCc2ccc(C(=O)OC)cc2)c(OC)c1	.	.	.	.	.
Cc1ccc(C(=O)N/C(=C/c2ccc(F)cc2)C(=O)NCc2ccncc2)cc1	.	.	.	.	.
CN(C)c1ccc(/C=C(/NC(=O)c2ccccc2Cl)C(=O)NCCN2CCOCC2)cc1	.	.	.	.	.
Cc1ccc(OCc2ccc(C(=O)NN)o2)cc1C	.	.	.	.	63
Cc1ccc(OCC(=O)NC(=S)Nc2ccccn2)c(Br)c1	.	.	.	8.6	.
CSc1ccc(/C=N/NC(=O)CNc2ccc3ccccc3c2)cc1	.	.	.	.	68
COC(=O)[C@]1(Cc2ccccc2)N[C@H](CN(C)C(=O)Nc2ccccc2)[C@@H]2C(=O)N(Cc3ccccc3)C(=O)[C@@H]21	.	.	.	.	.
Cc1cc(OC(C)C(=O)NCc2ccccn2)c2c(C)c(C)c(=O)oc2c1 (centres undefined)	.	.	.	.	.
CS(=O)(=O)N(CC(=O)N1CCOCC1)c1cc(Cl)ccc1Cl	.	.	.	.	.
C[C@H]1CN([C@@H](C)CO)C(=O)c2cc(Br)cnc2O[C@@H]1CN(C)C(=O)C1CCC1	.	.	.	.	/
COc1ccc(-c2cn3cccc(C)c3n2)cc1F	.	.	.	.	70
Cc1cc(C)nc(NS(=O)(=O)c2ccc(NC(=O)CCC(=O)O)cc2)n1	.	.	.	.	.
Cc1[nH]n(C(N)=S)c(=O)c1N=Nc1ccc(S(=O)(=O)N2CCCC2)cc1	.	.	.	.	.
COc1ccc(N=C2SC(CC(=O)Nc3ccccc3)C(=O)N2Cc2ccco2)cc1 (centres undefined)	.	.	.	8.3	.
CCOc1ccccc1-c1nc(-c2cccc(Br)c2)no1	.	.	.	.	64
COc1ccccc1NC(=O)CSc1nnc2ccc(-c3cccnc3)nn12	.	.	.	.	58
Clc1ccc(N=c2ssnc2Cl)cc1	.	.	.	.	59
Oc1c(Br)cc(/C=N/Nc2nncc3ccccc23)cc1Br	/	/	/	/	.
O=C(/C=C/c1ccccc1)NC(=S)NNC(=O)Cc1cccs1	.	.	.	.	49
Cc1cc(N2CCN(C(C(=O)NC3CCCC3)c3ccco3)CC2)c2ccccc2n1 (centres undefined)	/	.	/	/	/
O=C(NCc1cccnc1)c1ccc2sc([C@H]3C[C@H](O)[C@@H](CO)O3)nc2c1	.	.	.	.	/
Cc1nnc(N/N=C/c2ccc(-c3ccc(Br)cc3)o2)n1N	.	.	.	.	49
O=C1C2CC=CCC2C(=O)N1Cc1ccccc1 (centres undefined)	.	.	.	.	.
SMILES	GAA850 FXN act	HTR2A ag	MC4R antag cAMP	MC4R ag barr	AHR activator
COc1ccc(Nc2nc(N3CCCC3)c3ccccc3n2)cc1	.	.	.	.	49.9
CCC(=O)N1CCN(c2ccccc2NC(=O)COc2ccccc2Cl)CC1	.	.	.	.	68.2
CCCOc1ccc(C(=O)Nc2cccnc2)cc1	.	.	.	.	.
COc1ccc(-c2nc(NC(=O)Cn3c(=O)oc4ccccc43)sc2C)cc1	.	.	.	.	69.8
COc1cccc(-c2sc3ccc(OC)cc3c2C#CCCO)c1	.	.	.	.	69
c1ccc2nc3ccccc3nc2c1	.	.	.	.	.
CCc1noc(C)c1C(=O)Nc1nc2c(F)cc(F)cc2s1	.	.	.	.	61.0
COCC(=O)N(Cc1ccccc1)c1ccccn1	.	.	.	.	.
CCc1nc2c(OCc3ccc(F)cc3)cccn2c1N(C)C(=O)c1ccc(C)cc1	.	.	.	.	/
OCC[C@@H]1NCc2cc(CO)cc(-c3ccccc3)c21	.	.	.	.	/
